For 26 compounds, EC50, IC50 and NI results are on record in ChEMBL document CHEMBL1135526, “Discovery of 2-phenylamino-imidazo[4,5-h]isoquinolin-9-ones: a new class of inhibitors of lck kinase” (J Med Chem, 2002).

For orientation: EC50 means the concentration needed to bring the measured effect to its halfway point. What is called IC50 is the concentration at which inhibition is half-maximal.

The subject of experiment [1] is Jurkat. Kind of experiment: Inhibition of calcium release in Jurkat cells. The format is functional, cell-based. Conditions: Homo sapiens. In short, it runs like this: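 Jurkat cells were washed, loaded with Fluo-3 (2 μM final), then held in HBSS with Ca/Mg, HEPES, probenecid and 1% FBS at pH 7.4, giving 3 × 10⁵ cells/mL final. Compound was added for 15 min at room temperature. Anti-CD3 (clone X35, 0.25 μg/mL final) was then added and fluorescence followed for 13 min. EC50 is the mean of ≥2 experiments in duplicate ± SD.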

The target of experiment [2] is Tyrosine-protein kinase Lck (Homo sapiens, UniProt P06239). Kind of experiment: Inhibitory activity against recombinant human p56 Lck tyrosine kinase.
Experiment [3] has as its target Tyrosine-protein kinase SYK (Homo sapiens, UniProt P43405). Kind of experiment: Inhibition of Syk tyrosine kinase. In short, it runs like this: (§1)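 Enzyme amount for each kinase chosen to give a linear response over the whole reaction period. Inhibition was read as IC50 or as the highest concentration tested.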
In experiment [4] the target is Proto-oncogene tyrosine-protein kinase Src (Homo sapiens, UniProt P12931). Kind of experiment: Inhibition of c-SRC with 1 uM ATP. The essentials:
as §1

For experiment [5], the target named is T1, Tyrosine-protein kinase ZAP-70 (Homo sapiens, UniProt P43403).
T1 sequence (P43403 whole entry): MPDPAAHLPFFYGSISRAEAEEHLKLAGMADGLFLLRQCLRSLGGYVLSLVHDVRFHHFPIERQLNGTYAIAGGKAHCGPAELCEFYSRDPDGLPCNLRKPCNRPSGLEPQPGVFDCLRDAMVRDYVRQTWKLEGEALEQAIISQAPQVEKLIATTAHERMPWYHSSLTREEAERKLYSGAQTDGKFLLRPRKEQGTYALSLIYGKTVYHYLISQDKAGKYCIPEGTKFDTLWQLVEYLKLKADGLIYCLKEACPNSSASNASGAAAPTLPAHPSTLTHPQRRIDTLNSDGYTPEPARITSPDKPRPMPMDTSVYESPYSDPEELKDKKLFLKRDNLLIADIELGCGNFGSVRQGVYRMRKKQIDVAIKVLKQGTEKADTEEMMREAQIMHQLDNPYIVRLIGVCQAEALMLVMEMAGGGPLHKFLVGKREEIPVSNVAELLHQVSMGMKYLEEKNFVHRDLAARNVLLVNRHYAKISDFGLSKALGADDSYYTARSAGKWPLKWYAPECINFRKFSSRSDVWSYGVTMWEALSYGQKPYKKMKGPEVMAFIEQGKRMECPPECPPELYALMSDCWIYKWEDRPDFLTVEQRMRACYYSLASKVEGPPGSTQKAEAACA
Kind of experiment: Inhibition of Zeta-chain (TCR) associated protein kinase 70 kDa (ZAP70) with 1 uM ATP. In short, it runs like this:
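Radiometric kinase assay with enzyme amount set to give a linear response over the reaction period. ATP at 1 μM final with γ³³P-ATP at 20 Ci/mmol. Compounds from 5 mg/mL DMSO stock, final 200 to 1 μg/mL for IC50. Reactions started with enzyme, run 60 min at 30 °C, stopped with TCA/pyrophosphate, filter-harvested, and counted by scintillation.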

The target in experiment [6] is Epidermal growth factor receptor (Homo sapiens, UniProt P00533). Kind of experiment: Inhibition of Epidermal growth factor receptor.
The target of experiment [7] is MAP kinase p38 (Homo sapiens) (UniProt O15264+Q15759+Q16539+P53778). Kind of experiment: Inhibition of Mitogen-activated protein kinase p38 - No inhibition at 10 ug/mL. The format is protein assay.
The nature of experiment [8]: Inhibition of Extracellular signal-regulated kinase (Erk) - No inhibition at 100 ug/mL.
The target in experiment [9] is cAMP-dependent protein kinase (PKA) (Homo sapiens) (UniProt P22694+P17612+P22612). Kind of experiment: Inhibition of Protein kinase A (PKA) - No inhibition at 500 uM. The format is protein assay.

Activity calls are given as the source filed them. The calls are words filed in the database; no cut-off is given here.

Sequence of Tyrosine-protein kinase Lck (P06239 whole entry): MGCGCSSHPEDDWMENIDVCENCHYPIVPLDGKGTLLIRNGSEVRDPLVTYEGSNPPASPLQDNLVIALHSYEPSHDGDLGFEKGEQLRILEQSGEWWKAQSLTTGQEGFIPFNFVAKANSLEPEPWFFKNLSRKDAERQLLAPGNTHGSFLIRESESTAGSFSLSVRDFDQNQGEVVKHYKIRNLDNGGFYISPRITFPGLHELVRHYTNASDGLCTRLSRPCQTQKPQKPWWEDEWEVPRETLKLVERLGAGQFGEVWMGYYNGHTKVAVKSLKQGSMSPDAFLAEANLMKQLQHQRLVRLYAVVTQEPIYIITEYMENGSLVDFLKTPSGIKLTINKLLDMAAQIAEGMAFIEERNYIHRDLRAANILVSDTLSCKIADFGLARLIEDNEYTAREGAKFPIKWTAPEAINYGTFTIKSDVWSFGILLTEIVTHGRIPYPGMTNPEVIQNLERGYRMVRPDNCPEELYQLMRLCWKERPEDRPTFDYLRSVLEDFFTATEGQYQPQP
Sequence of Epidermal growth factor receptor (P00533 whole entry): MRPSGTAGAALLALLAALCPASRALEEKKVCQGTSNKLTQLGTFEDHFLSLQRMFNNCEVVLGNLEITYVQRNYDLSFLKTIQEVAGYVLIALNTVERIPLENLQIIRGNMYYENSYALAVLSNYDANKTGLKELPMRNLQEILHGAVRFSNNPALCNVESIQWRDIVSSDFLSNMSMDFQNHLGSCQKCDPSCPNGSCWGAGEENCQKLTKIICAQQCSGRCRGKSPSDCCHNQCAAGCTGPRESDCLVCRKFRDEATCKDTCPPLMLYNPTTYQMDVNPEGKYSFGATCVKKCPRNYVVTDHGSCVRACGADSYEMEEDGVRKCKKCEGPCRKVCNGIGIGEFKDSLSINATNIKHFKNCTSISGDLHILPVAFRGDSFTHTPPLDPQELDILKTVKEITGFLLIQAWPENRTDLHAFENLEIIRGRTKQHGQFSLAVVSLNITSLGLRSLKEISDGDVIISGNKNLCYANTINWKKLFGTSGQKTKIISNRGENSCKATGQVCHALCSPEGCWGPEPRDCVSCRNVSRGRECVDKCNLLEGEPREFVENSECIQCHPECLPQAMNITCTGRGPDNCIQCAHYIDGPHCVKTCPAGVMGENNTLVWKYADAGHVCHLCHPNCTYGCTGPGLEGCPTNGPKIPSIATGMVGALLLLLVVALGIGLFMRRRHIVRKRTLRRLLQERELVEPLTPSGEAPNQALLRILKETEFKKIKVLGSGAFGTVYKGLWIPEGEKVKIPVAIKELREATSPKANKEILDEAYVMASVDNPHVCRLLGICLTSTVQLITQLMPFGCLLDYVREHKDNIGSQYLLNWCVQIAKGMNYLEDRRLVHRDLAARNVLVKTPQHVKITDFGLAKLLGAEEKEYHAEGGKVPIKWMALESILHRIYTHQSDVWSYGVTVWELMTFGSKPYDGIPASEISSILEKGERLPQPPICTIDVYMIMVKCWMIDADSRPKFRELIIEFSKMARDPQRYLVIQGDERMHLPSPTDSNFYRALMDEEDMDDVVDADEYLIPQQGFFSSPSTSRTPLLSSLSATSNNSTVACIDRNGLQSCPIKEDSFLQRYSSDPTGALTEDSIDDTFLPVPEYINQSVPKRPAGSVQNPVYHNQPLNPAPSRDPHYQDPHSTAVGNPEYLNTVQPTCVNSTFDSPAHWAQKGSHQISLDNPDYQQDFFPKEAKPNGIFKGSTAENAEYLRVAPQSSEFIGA
Sequence of Proto-oncogene tyrosine-protein kinase Src (P12931 2-536 limits assumed): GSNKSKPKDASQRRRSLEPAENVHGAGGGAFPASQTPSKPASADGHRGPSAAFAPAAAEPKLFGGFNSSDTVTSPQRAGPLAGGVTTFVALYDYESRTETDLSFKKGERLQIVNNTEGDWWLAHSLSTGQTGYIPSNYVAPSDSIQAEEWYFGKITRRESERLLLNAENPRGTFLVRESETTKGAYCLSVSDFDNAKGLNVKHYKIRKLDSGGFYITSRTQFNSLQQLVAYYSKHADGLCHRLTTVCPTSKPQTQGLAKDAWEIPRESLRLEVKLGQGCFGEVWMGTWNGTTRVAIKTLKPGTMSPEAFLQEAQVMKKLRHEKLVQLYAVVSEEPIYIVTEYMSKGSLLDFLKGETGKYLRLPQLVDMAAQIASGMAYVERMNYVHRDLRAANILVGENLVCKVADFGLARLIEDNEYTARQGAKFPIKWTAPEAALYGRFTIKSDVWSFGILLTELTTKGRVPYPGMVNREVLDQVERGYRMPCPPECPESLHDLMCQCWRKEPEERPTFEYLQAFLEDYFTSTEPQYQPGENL

Regarding `CC1(C)C(=O)NC(=O)c2c1ccc1nc(Nc3c(Br)cc(Br)cc3Br)[nH]c21`, in experiment [1], the EC50 turned out to be 7300 nM. Further, the IC50 in [2] was 600 nM.

For `CC1(C)C(=O)NC(=O)c2c1ccc1nc(Nc3c(Cl)cccc3Cl)[nH]c21`, the EC50 in experiment [1] came out at 9700 nM. In addition, in experiment [2], the IC50 came out at 460 nM.

Consider `CC1(C)C(=O)NC(=O)c2c1ccc1[nH]c(Cc3c(Cl)cccc3Cl)nc21`, for which the IC50 in experiment [2] was 9600 nM.

As for `CCC1(CC)C(=O)NC(=O)c2c1ccc1[nH]c(Nc3c(Cl)cccc3Cl)nc21`, the IC50 in [2] was 5900 nM.

With `Cc1nc(O)c2c(ccc3[nH]c(Nc4c(Br)cc(Br)cc4Br)nc32)c1C`, the EC50 in experiment [1] turned out to be 610 nM. Besides, the IC50 in experiment [2] was 25 nM.

Take `CC1(C)C(=O)NC(=O)c2c1ccc1[nH]c(Nc3c(F)cccc3F)nc21`: in experiment [2], the IC50 stood at 11000 nM.

Regarding `Cc1cccc(Cl)c1Nc1nc2c3c(ccc2[nH]1)C(C)(C)C(=O)NC3=O`, the EC50 in experiment [1] was 2900 nM. Also, the IC50 in experiment [2] stood at 770 nM.

With `Cc1[nH]c(=O)c2c(ccc3nc(Nc4c(Cl)cccc4Cl)[nH]c32)c1C`, the IC50 in [3] was greater than 100000 nM; in [4] it was 12 nM; in experiment [2], 26 nM; in [5], 80000 nM; in experiment [6] it was 100000 nM.

With `CC1(C)CNC(=O)c2c1ccc1nc(Nc3c(Cl)cccc3Cl)[nH]c21`, the EC50 in [1] is 5200 nM. The IC50 in experiment [2] amounted to 1100 nM.

On to `Cc1nc(O)c2c(ccc3[nH]c(Nc4c(Cl)cccc4Cl)nc32)c1C`, for which the concentration giving a half-maximal response (EC50) in experiment [1] stood at 190 nM. Also, the NI entry in experiment [7], in experiment [8] and in experiment [9] was “inactive” in each case.

With `CC1(C)C(=O)NC(=O)c2c1ccc1[nH]c(Nc3c(Cl)cc(Cl)cc3Cl)nc21`, the EC50 in experiment [1] was 4300 nM. The IC50 in [2] amounted to 730 nM.

For the compound `CC(C)CC1(C)C(=O)NC(=O)c2c1ccc1nc(Nc3c(Cl)cccc3Cl)[nH]c21` (stereo not drawn), in experiment [2], the IC50 worked out at 5100 nM.

Turning to `Cc1cccc(Cl)c1Nc1nc2c(ccc3c(C)c(C)nc(O)c32)[nH]1`, the EC50 in experiment [1] amounted to 340 nM. Moreover, the IC50 in experiment [2] stood at 27 nM.

With `CN(c1nc2c3c(ccc2[nH]1)C(C)(C)C(=O)NC3=O)c1c(Cl)cccc1Cl`, the IC50 in experiment [2] stood at 2500 nM.

On to `Cn1c(Nc2c(Cl)cccc2Cl)nc2c3c(ccc21)C(C)(C)C(=O)NC3=O`, for which the IC50 in experiment [2] stood at 2500 nM.

Turning to `CC1(C)C(=O)NC(=O)c2c1ccc1nc(Nc3ccc(Cl)cc3)[nH]c21`, in experiment [2], the IC50 is greater than 40000 nM.

Turning to `CC1(C)C(=O)NC(=O)c2c1ccc1nc(Nc3ccc(Cl)cc3Cl)[nH]c21`, the IC50 in experiment [2] is greater than 40000 nM.

Regarding `O=C1NCCc2ccc3[nH]c(Nc4c(Cl)cccc4Cl)nc3c21`, the EC50 in experiment [1] is 1800 nM. In experiment [2], the IC50 was 380 nM.

Consider `Cc1nc(O)c2c(ccc3[nH]c(Nc4c(Cl)cc(Cl)cc4Cl)nc32)c1C`, for which the EC50 in [1] turned out to be 420 nM. The IC50 in [2] was determined as 18 nM.

Consider `Cc1[nH]c(=O)c2c(ccc3[nH]c(Nc4ccccc4Cl)nc32)c1C`, for which, in experiment [2], the IC50 turned out to be 150 nM.

As for `CC1(C)C(=O)NC(=O)c2c1ccc1nc(Nc3ccccc3Cl)[nH]c21`, the IC50 in experiment [2] is greater than 40000 nM.

As to `CC1(C)CNCc2c1ccc1[nH]c(Nc3c(Cl)cccc3Cl)nc21`, the IC50 in experiment [2] is greater than 40000 nM.

Turning to `CC1(C)C(=O)NC(=O)c2c1ccc1[nH]c(Nc3c(Cl)c(Cl)cc(Cl)c3Cl)nc21`, in experiment [2], the IC50 was greater than 40000 nM.

Consider `CN1C(=O)c2c(ccc3nc(Nc4c(Cl)cccc4Cl)[nH]c23)C(C)(C)C1=O`, for which, in experiment [2], the IC50 was found to be 9600 nM.

As for `Cc1cccc(C)c1Nc1nc2ccc3c(c2[nH]1)C(=O)NC(=O)C3(C)C`, the EC50 in [1] turned out to be 4600 nM. Moreover, in experiment [2], the IC50 came out at 460 nM.

Take `CCc1cccc(CC)c1Nc1nc2ccc3c(c2[nH]1)C(=O)NC(=O)C3(C)C`: the IC50 in [2] is greater than 40000 nM.
